Drawing on ChEMBL document CHEMBL3632567, “Selective Allosteric Antagonists for the G Protein-Coupled Receptor GPRC6A Based on the 2-Phenylindole Privileged Structure Scaffold” (J Med Chem, 2015), this text covers IC50 and Relative potency for 16 compounds.

In assay [1] the target is T1, G-protein coupled receptor family C group 6 member A (Mus musculus, UniProt Q8K4Z6).
T1 sequence (Q8K4Z6 whole entry): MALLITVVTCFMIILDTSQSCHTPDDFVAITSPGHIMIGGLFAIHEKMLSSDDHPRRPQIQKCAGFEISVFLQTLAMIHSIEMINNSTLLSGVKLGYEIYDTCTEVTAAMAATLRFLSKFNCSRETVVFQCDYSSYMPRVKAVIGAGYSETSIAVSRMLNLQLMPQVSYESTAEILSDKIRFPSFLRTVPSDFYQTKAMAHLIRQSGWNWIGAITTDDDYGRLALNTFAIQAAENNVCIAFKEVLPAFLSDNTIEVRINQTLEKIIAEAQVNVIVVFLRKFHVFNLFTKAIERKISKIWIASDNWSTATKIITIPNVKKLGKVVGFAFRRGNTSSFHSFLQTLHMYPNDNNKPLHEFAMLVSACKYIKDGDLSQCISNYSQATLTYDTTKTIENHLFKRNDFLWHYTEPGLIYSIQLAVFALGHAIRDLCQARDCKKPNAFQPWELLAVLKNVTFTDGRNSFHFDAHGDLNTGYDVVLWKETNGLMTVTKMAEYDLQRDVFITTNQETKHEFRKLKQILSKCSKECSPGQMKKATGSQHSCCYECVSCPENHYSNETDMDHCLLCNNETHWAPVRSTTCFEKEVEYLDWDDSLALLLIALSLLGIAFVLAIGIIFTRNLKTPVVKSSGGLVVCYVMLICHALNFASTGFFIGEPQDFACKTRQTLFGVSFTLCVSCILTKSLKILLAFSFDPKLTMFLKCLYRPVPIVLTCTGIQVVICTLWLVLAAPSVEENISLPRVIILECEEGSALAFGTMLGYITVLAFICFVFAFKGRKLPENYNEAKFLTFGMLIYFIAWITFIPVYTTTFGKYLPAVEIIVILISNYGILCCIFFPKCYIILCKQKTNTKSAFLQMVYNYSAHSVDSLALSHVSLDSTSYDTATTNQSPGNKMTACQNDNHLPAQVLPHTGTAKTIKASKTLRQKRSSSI
The assay is described as follows: Antagonist activity at mouse GPRC6A receptor expressed in HEK293 cells assessed as inhibition of L-ornithine-induced inositol monophosphate accumulation after 1 hr by FRET assay. Type of assay: functional, cell-based. The procedure, abridged:
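HEK-293T cells transiently co-transfected (Lipofectamine 2000, 48 h before assay) with mouse GPRC6A and Gq(G66D), 1:1, 12,500 cells/well on poly-D-lysine. Cells washed twice in HBSS/HEPES/BSA pH 7.4, then 1 h at 37 °C with compounds (up to 400 µM, 2% DMSO final) plus 500 µM L-ornithine in LiCl Ligand Buffer. IP1 read by HTRF; curves triplicate, ≥3 experiments; relative potency = IC50(reference)/IC50 × 100.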

Assay [2] deals with T2, G-protein coupled receptor family C group 6 member A (Mus musculus) (UniProt Q8K4Z6).
T2 sequence (whole entry): T1 sequence (Q8K4Z6 whole entry)
The assay is described as follows: Relative antagonist potency at mouse GPRC6A receptor expressed in HEK293 cells assessed as L-ornithine-induced inositol monophosphate accumulation after 1 hr by FRET assay relative to 2-[methyl-(2-morpholino-2-oxo-ethyl)amino]-1-(2-phenyl-1H-indol-3-yl)ethanone.

The target of assay [3] is T3, 5-hydroxytryptamine receptor 2C (Homo sapiens, UniProt P28335).
T3 sequence (P28335 whole entry): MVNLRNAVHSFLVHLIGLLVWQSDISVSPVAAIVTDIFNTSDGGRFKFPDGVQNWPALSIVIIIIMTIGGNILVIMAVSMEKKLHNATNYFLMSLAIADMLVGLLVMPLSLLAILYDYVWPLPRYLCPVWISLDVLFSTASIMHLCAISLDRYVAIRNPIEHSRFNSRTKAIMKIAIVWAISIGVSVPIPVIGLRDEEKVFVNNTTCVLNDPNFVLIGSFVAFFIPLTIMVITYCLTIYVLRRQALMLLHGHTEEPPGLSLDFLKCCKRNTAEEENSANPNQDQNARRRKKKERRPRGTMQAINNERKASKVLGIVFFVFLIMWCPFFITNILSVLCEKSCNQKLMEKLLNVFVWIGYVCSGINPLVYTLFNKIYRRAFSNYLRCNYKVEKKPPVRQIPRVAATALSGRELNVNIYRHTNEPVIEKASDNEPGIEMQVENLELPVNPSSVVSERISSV
Briefly: Antagonist activity at human 5HT2C receptor expressed in HEK293 cells assessed as inhibition of serotonin-induced inositol monophosphate accumulation after 1 hr by FRET assay. Format: functional, cell-based. The procedure, abridged: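 HEK-293T cells transiently transfected with human 5-HT2C (0.25 µg DNA/well), seeded 12,500/well 48 h before assay. After two HBSS/HEPES/BSA pH 7.4 washes, compounds in 2% DMSO final with 1 µM serotonin in Ligand Buffer (1 mM CaCl2, 1 mM MgCl2, LiCl, pH 7.4) applied 1 h at 37 °C. Lysate IP1 measured by HTRF (665/615 nm ratio vs standard); pIC50 by nonlinear regression, triplicate, ≥3 experiments.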

For assay [4], the target named is Muscarinic acetylcholine receptor M3 (Homo sapiens, UniProt P20309). Briefly: Antagonist activity at human muscarinic M3 receptor expressed in HEK293 cells assessed as inhibition of carbachol-induced inositol monophosphate accumulation after 1 hr by FRET assay. Type of assay: functional, cell-based. Summed up:
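HEK-293T cells transfected with empty pCIneo to use their native human M3 receptors, 12,500/well, assayed 48 h later. After two HBSS/HEPES/BSA pH 7.4 washes, cells were stimulated 1 h at 37 °C with 1 mM carbachol plus compounds (2% DMSO final) in LiCl-containing Ligand Buffer. IP1 quantified by HTRF against standard; triplicate curves, at least three experiments.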

Assay [5] concerns the target Metabotropic glutamate receptor 5 (Rattus norvegicus, UniProt P31424). Briefly: Antagonist activity at rat mGluR5 expressed in CHO cells assessed as inhibition of L-glutamate-induced inositol monophosphate accumulation after 1 hr by FRET assay. Format: functional, cell-based. Summed up:
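CHO cells stably expressing rat mGluR5, kept in DMEM with 10% dialyzed FBS and 1% L-proline, 37 °C, 5% CO2. After two washes in HBSS/HEPES/BSA pH 7.4, cells were stimulated 1 h at 37 °C with 100 µM L-glutamate and compounds (2% DMSO final) in LiCl Ligand Buffer. IP1 accumulation by HTRF; triplicate curves, ≥3 experiments.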

The target of assay [6] is T4, Extracellular calcium-sensing receptor (Rattus norvegicus, UniProt P48442).
T4 sequence (P48442 whole entry): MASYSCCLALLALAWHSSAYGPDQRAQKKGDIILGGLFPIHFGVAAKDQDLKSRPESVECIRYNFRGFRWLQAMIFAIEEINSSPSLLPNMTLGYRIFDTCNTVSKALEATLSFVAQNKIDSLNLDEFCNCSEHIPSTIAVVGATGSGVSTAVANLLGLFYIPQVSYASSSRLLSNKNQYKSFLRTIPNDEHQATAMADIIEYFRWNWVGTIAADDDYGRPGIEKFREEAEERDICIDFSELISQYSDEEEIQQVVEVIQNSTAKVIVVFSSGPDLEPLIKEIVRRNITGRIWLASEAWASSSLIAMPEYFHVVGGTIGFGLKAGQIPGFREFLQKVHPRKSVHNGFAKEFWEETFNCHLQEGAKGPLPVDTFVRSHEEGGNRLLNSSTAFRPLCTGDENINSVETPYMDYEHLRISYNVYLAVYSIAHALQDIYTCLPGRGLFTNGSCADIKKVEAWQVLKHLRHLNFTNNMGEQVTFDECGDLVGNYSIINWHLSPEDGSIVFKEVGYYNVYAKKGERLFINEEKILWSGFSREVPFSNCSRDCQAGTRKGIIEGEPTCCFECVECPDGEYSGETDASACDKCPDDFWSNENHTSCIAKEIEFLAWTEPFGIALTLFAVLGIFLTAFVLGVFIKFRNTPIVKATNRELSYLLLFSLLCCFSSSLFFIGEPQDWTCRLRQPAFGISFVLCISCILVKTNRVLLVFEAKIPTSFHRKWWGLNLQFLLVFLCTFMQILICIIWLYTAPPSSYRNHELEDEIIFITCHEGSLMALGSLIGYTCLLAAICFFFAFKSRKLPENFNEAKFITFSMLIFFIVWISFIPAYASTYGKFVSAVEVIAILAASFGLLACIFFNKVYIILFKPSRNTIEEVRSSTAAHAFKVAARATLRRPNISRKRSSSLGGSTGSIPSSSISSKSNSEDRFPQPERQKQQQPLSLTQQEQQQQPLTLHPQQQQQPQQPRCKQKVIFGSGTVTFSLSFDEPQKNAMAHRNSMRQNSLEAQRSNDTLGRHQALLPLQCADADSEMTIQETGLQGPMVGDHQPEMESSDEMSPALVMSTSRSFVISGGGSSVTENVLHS
Briefly: Antagonist activity at rat CaSR expressed in HEK293 cells assessed as inhibition of Ca2+-induced inositol monophosphate accumulation after 30 min by FRET assay.

pIC50: −log10 of the molar value.

Muscarinic acetylcholine receptor M3, sequence (P20309 whole entry): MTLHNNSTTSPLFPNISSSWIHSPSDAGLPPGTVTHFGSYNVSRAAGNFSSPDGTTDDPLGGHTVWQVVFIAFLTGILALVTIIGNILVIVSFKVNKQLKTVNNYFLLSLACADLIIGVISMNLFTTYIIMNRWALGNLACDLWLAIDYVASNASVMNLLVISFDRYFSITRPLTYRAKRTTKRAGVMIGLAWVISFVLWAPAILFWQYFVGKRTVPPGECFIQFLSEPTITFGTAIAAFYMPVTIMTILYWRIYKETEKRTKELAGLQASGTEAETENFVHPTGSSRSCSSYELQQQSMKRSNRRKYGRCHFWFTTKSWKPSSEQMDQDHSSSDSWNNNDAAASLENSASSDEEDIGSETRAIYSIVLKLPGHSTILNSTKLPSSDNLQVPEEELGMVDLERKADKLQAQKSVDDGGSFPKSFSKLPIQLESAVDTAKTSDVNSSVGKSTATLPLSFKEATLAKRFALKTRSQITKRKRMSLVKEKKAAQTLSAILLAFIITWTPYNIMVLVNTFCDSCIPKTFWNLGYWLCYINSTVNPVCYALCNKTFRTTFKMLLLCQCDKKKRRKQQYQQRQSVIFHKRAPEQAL
Metabotropic glutamate receptor 5, sequence (P31424 whole entry): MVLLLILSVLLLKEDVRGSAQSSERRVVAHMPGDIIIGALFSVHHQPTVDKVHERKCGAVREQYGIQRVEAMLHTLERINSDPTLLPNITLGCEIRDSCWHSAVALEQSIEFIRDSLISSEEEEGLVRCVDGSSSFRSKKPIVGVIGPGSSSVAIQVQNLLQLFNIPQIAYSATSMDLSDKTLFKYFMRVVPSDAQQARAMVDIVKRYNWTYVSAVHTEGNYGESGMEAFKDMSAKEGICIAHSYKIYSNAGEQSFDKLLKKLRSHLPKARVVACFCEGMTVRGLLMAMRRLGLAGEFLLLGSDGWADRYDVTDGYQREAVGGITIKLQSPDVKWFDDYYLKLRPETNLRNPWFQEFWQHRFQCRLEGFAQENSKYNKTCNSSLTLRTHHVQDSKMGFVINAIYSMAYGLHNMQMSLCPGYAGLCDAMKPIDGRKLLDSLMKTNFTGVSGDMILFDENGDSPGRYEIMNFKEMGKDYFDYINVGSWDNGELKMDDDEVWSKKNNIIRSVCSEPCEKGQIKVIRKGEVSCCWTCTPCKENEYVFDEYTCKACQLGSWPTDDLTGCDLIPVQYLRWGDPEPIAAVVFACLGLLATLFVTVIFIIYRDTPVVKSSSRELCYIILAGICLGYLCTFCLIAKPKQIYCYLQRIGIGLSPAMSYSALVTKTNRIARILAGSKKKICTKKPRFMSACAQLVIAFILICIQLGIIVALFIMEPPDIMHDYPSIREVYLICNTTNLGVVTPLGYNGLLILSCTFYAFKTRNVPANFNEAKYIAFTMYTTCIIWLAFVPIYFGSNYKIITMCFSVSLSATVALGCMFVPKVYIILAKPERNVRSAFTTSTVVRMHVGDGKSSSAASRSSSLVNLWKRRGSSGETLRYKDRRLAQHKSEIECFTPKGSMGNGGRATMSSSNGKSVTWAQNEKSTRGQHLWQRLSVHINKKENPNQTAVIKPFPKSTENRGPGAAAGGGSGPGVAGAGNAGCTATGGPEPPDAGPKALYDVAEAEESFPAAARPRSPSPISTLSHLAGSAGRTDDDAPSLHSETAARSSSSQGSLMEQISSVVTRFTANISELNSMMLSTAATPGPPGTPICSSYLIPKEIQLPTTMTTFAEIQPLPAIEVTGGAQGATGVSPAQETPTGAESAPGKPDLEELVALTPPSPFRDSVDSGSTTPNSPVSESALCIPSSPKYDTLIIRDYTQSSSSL

As to `CN(CC(=O)N1CCOCC1)CC(O)c1c(-c2ccccc2)[nH]c2ccccc12` (centres undefined), the pIC50 in assay [1] is less than 3.40. Also, the Relative potency in assay [2] is less than 6.

As for `O=C(CNCC(=O)N1CCOCC1)c1c(-c2ccccc2)[nH]c2ccccc12`, the negative-log IC50 (pIC50) in assay [1] was 3.59. Besides, the Relative potency in assay [2] stood at 9.

Turning to `CN(CCc1c(-c2ccccc2)[nH]c2ccccc12)CC(=O)N1CCOCC1`, the pIC50 in assay [1] was 3.88. For the same compound, the Relative potency in assay [2] was 17.

As for `CN(CC(=O)N1CCOCC1)C(=O)c1c(-c2ccccc2)[nH]c2ccccc12`, the pIC50 in assay [1] was less than 3.40. For the same compound, the Relative potency in assay [2] is less than 6.

As for `CN(CCN1CCOCC1)CC(=O)c1c(-c2ccccc2)[nH]c2ccccc12`, the pIC50 was 5.21 in assay [1]; 3.57 in assay [3]; 4.24 in assay [4]; 3.57 in assay [5]; 3.46 in assay [6].

With `CN(CC(=O)c1c(CO)[nH]c2ccccc12)CC(=O)N1CCOCC1`, in assay [1], the pIC50 is less than 3.40. For the same compound, the Relative potency in assay [2] is less than 6.

As for `COc1ccc2[nH]c(-c3ccccc3)c(C(=O)CN(C)CC(=O)N3CCOCC3)c2c1`, the pIC50 in assay [1] was 4.18. Moreover, the Relative potency in assay [2] is 33.

Consider `CN(CC(=O)c1c(-c2ccccc2)[nH]c2ccc(F)cc12)CC(=O)N1CCOCC1`, for which the negative-log IC50 (pIC50) in assay [1] was 4.40. Further, in assay [2], the Relative potency was 55.

For the compound `CN(CC(=O)c1c(-c2ccccc2)[nH]c2ccccc12)CC(=O)N1CCCC1`, in assay [1], the pIC50 is 4.24. Moreover, the Relative potency in assay [2] is 38.

For `CN(CC(=O)c1c[nH]c2ccccc12)CC(=O)N1CCOCC1`, in assay [1], the pIC50 was less than 3.40. The Relative potency in assay [2] was less than 6.

In the case of `CN(CC(=O)c1c(-c2ccccc2)[nH]c2ccc(CC(=O)N(C)C)cc12)CC(=O)N1CCOCC1`, the negative logarithm of the IC50 (pIC50) in assay [1] is less than 3.40. Further, in assay [2], the Relative potency is less than 6.

Regarding `CN(CC(=O)c1c(-c2ccco2)[nH]c2ccccc12)CC(=O)N1CCOCC1`, the negative-log IC50 (pIC50) in assay [1] is 3.61. For the same compound, the Relative potency in assay [2] turned out to be 9.

`CN(CC(=O)c1c(-c2ccccc2)[nH]c2ccccc12)CC(=O)N1CCOCC1`: the pIC50 in assay [1] is 4.66; in assay [3] it was 3.67; in assay [4], 4.56; in assay [5], 3.65; in assay [6], 3.50.

Turning to `O=C(CN1CCCC(C(=O)N2CCOCC2)C1)c1c(-c2ccccc2)[nH]c2ccccc12` (centres undefined), the negative logarithm of the IC50 (pIC50) is 5.26 in assay [1]; 3.68 in assay [3]; 4.29 in assay [4]; 3.58 in assay [5]; 3.62 in assay [6].

Take `COc1ccc(-c2[nH]c3ccccc3c2C(=O)CN(C)CC(=O)N2CCOCC2)cc1`: the pIC50 was 5.03 in assay [1]; 4.29 in assay [3]; 5.38 in assay [4]; 4.38 in assay [5]; 4.25 in assay [6].

As to `CN(CC(=O)c1c(-c2ccc(F)cc2)[nH]c2ccccc12)CC(=O)N1CCOCC1`, in assay [1], the pIC50 is 4.67. In addition, the Relative potency in assay [2] was found to be 103.
